Data as given in PubChem BioAssay.
The source made the active and inactive calls.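 The calls were made as follows, unless noted: active = Her2 level under about 52% in both replicate screens, with viability over 70% of control (limit read from the data); inconclusive = Her2 under the limit in one screen only, or viability under 70%; inactive = Her2 level above the set limit.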

Tests used:
[1] = reducers of endogenous Her2 protein level, primary screen, SKBR3 breast tumor cells, AlphaScreen, ATP viability (AID 461); conditions: 18-24 h, measured here: SKBR3 viability, ATP luminescence, at 10 µM;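 as to Her2 level: lower value means less Her2 protein in the cells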;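 as to viability: percent of carrier control wells set as 100% viability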
[2] = molecular target: Receptor tyrosine-protein kinase erbB-2 (Homo sapiens) (UniProt P04626); assay: as above; conditions: 18-24 h, at 10 µM, stronger effect = lower value
[3] = SK-BR-3 cell growth inhibitors, pilot screen, 24 h, human (AID 572;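 active = viability at or below 10% of carrier control in both of two separate runs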;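 also: compound exposure lasted between 18 and 24 h rather than exactly 24 h; 100% = carrier-treated control wells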); conditions: SK-BR-3 viability, CellTiter-Glo luminescence, at 10 µM, stronger effect = lower value
[4] = HUVEC growth inhibition – cell-based, human, primary screen (AID 575;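 active = viability at or below 30% in both replicate assays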;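 also: 100% = median of untreated cell wells with 0.1% DMSO on each plate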); conditions: HUVEC proliferation, CellTiter-Glo luminescence, 72 h; at 10 µM; stronger effect = lower value
Summary of the method: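 Test system: HUVEC primary cells. Quantity: 1250 endothelial cells in each well. Dosing: single-point 10 µM, DMSO 0.1% final. Incubation: 72 h treatment at 37 °C. Measured by: CTG luminescence. Control set: DMSO cell controls and MePR drug controls. Plate: collagen-coated 384-well format.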

[5] = growth inhibitors of H69AR lung tumor, primary screen, human, duplicate replicates (AID 580;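 active = viability at or under a set limit in both replicates, limit being median viability minus 3 SD, cut at about 48% in these data, passing the limit was not always enough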;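 also: 100% = mean luminescence of untreated wells and 0% = no signal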); conditions: H69AR lung tumor cells viability, ATP luminescence, 72 h; at 10 µM; stronger effect = lower value
[6] = reversal of MRP1-mediated doxorubicin resistance, pilot screen, H69AR cells, doxorubicin co-treatment (AID 601;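 active = viability loss from added drug above about 55%, and viability with drug at most 40%, in both replicates, limit read from the data, passing the limit was not always enough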); conditions: CellTiter-Glo, 72 h, at 10 µM; for differential viability (reversal): stronger effect = higher value
[7] = 384-well plate pilot, post-Golgi transport modulator project, inhibition of yeast transport mutant growth (AID 636; in the data active = inhibition above about 31%); conditions: absorbance 615 nm, about 18 h, stronger effect = higher value
[8] = growth suppression of yeast trafficking mutant, preliminary HTS, modulators of trafficking downstream of Golgi apparatus project, 1536-format plate, OD 615 nm (AID 637; in the data active = inhibition above about 30%); conditions: yeast transport mutant growth, absorbance 615 nm, 18 h; stronger effect = higher value
[9] = H69AR cells + 2 uM doxorubicin, measured here: viability with 2 uM doxorubicin, stronger effect = lower value
[10] = H69AR cells, compound alone cytotoxicity

Chain of Receptor tyrosine-protein kinase erbB-2 (Homo sapiens) (P04626 whole entry, looked up): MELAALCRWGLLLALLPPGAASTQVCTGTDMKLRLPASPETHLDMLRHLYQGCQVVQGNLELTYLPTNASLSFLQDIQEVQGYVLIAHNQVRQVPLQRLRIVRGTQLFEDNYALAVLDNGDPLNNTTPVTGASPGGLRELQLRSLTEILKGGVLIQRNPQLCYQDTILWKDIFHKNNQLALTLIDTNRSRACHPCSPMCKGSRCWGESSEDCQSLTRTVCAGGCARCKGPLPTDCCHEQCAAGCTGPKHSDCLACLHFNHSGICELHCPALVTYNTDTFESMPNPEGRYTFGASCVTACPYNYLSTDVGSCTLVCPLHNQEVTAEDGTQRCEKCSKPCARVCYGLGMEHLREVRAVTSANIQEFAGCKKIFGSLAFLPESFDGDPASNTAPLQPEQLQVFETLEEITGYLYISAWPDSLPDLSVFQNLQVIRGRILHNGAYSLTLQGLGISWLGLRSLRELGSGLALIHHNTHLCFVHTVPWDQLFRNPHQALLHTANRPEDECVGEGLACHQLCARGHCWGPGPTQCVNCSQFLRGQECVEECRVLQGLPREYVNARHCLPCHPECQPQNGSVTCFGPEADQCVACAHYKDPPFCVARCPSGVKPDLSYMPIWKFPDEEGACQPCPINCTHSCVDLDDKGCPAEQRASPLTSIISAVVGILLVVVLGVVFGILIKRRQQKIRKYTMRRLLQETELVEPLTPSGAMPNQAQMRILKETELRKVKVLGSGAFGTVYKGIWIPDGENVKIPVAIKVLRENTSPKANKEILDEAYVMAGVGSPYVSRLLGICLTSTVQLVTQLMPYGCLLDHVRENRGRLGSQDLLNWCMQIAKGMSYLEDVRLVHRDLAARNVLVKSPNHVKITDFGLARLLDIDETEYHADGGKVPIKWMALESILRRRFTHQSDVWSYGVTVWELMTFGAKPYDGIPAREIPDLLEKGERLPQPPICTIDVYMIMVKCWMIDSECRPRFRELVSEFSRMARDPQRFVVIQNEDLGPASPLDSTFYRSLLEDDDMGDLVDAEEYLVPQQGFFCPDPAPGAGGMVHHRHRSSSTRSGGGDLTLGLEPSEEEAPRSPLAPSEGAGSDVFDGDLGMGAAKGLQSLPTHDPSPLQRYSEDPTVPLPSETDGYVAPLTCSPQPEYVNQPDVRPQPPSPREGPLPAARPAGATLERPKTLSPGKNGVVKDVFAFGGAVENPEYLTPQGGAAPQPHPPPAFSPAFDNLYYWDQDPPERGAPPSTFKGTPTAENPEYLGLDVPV

SMILES | viability [1] | Her2 level [2] | viability [3] | viability [4] | viability [5] | differential viability (reversal) ([6]; H69AR cells + 2 uM doxorubicin) | viability [6, 9] | viability [6, 10] | inhibition [7] | inhibition [8]
Clc1ccc(Cn2c(CN3CCCC3)nc3ccccc32)cc1 | 92.5% | 112% (inactive) | 92.5% (inactive) | 85.5% (inactive) | 73.3% (inactive) | -12.6% (inactive) | 85.9% | 73.3% |  | 
C[C@@H]1C[C@H]2[C@@H]3CCC4=CC(=O)C=C[C@]4(C)[C@@]3(F)[C@@H](O)C[C@]2(C)[C@H]1C(=O)CO | 84% | 150% (inactive) | 84% (inactive) | 102% (inactive) | 91.2% (inactive) | -10.7% (inactive) | 102% | 91.2% |  | 
C[C@]12CC[C@@H]3c4ccc(O)cc4CC[C@H]3[C@@H]1CC[C@@H]2OC(=O)CCC(=O)O | 118% | 111% (inactive) | 118% (inactive) | 99.3% (inactive) | 105% (inactive) | 0.94% (inactive) | 104% | 105% |  | 
CCN(CC)CC#CCOC(=O)C(O)(c1ccccc1)C1CCCCC1 (stereo not drawn) | 82% | 99% (inactive) | 82% (inactive) | 79.6% (inactive) | 71.7% (inactive) | -0.33% (inactive) | 72.1% | 71.7% |  | 
COc1ccc(OC)c(C(=O)CSc2nnc(-c3ccc(OC)c(OC)c3)o2)c1 | 104% | 104% (inactive) | 104% (inactive) | 75.9% (inactive) | 74.5% (inactive) | 0.865% (inactive) | 73.7% | 74.5% | -5.32% (inactive) | -8.85% (inactive)
Cc1cc(C)nc(NS(=O)(=O)c2ccc(N)cc2)n1 | 104% | 110% (inactive) | 104% (inactive) | 83.1% (inactive) | 86.7% (inactive) | 7.25% (inactive) | 79.4% | 86.7% |  | 
COc1ccc2cc(C#N)c(NC(C)C)nc2c1 | 90.5% | 63% (inactive) | 90.5% (inactive) | 90.8% (inactive) | 75.4% (inactive) | -6.05% (inactive) | 81.4% | 75.4% | -2.76% (inactive) | 2.91% (inactive)
O=C(O)c1cc(=O)c2c(OCC(O)COc3cccc4oc(C(=O)O)cc(=O)c34)cccc2o1 | 102% | 102% (inactive) | 102% (inactive) | 121% (inactive) | 106% (inactive) | 14.7% (inactive) | 91.5% | 106% |  | 
